In EPA's CvTdb concentration-time database:

How the values were obtained:
Rat [1] = assay: concentration in plasma after dosing; details: dosed: Wyeth-14643, 5.0 mg/kg, oral, Male, Sprague-Dawley
Rat [2] = assay: concentration in plasma after dosing; details: 1 h; dosed: Wyeth-14643; 1.0 mg/kg; oral; Male; Sprague-Dawley
Rat [3] = assay: concentration in heart after dosing; details: 3 h; dosed: Bis 2-Chloroethoxy Methane; 20 mg/kg; iv; Female; F344
Rat [4] = assay: concentration in heart after dosing; details: 1 h; dosed: Bis 2-Chloroethoxy Methane; 20 mg/kg; iv; Female; F344
Rat [5] = assay: concentration in liver after dosing; details: 5 h; dosed: Bis 2-Chloroethoxy Methane; 20 mg/kg; iv; Male; F344
Rat [6] = assay: concentration in thymus after dosing; details: 3 h; dosed: Bis 2-Chloroethoxy Methane; 20 mg/kg; iv; Male; F344
Rat [7] = assay: concentration in brain after dosing; details: 3 h; dosed: Fluorotelomer alcohol 8+2; 80 mg/kg; oral; Female; Harlan Sprague Dawley
Rat [8] = assay: concentration in liver after dosing; details: 6 h; dosed: Fluorotelomer alcohol 8+2; 80 mg/kg; oral; Female; Harlan Sprague Dawley
Rat [9] = assay: concentration in brain after dosing; details: 1 h; dosed: Fluorotelomer alcohol 8+2; 80 mg/kg; oral; Female; Harlan Sprague Dawley
Rat [10] = assay: concentration in brain after dosing; details: 1 h; dosed: Fluorotelomer alcohol 8+2; 24 mg/kg; oral; Male; Harlan Sprague Dawley
Rat [11] = assay: concentration in plasma after dosing; details: dosed: Fluorotelomer alcohol 8+2, 12 mg/kg, oral, Male, Harlan Sprague Dawley
Rat [12] = assay: concentration in kidney after dosing; details: 12 h; dosed: Fluorotelomer alcohol 8+2; 24 mg/kg; oral; Male; Harlan Sprague Dawley
Rat [13] = assay: concentration in kidney after dosing; details: 3 h; dosed: Fluorotelomer alcohol 8+2; 80 mg/kg; oral; Female; Harlan Sprague Dawley
Rat [14] = assay: concentration in plasma after dosing; details: 5 min; dosed: Di-n-butyl phthalate; 50 mg/kg; oral; Male; Sprague-Dawley
Rat [15] = assay: concentration in brain after dosing; details: 1848 h; dosed: Perfluorodecanoic acid; 10 mg/kg; oral; Male; Harlan Sprague Dawley
Rat [16] = assay: concentration in plasma after dosing; details: dosed: Perfluorodecanoic acid, 2 mg/kg, iv, Male, F344
Rat [17] = assay: concentration in plasma after dosing; details: dosed: Perfluorodecanoic acid, 2 mg/kg, oral, Male, Harlan Sprague Dawley
Rat [18] = assay: concentration in plasma after dosing; details: 0.5 h; dosed: Primidone; 130 mg/kg; oral; Female; F344
Rat [19] = assay: concentration in plasma after dosing; details: 6 h; dosed: Primidone; 80 mg/kg; oral; Female; F344
Rat [20] = assay: concentration in liver after dosing; details: 8 h; dosed: Thiodiglycolic Acid; 20 mg/kg; iv; Female; Harlan Sprague Dawley
Rat [21] = assay: concentration in liver after dosing; details: 40 min; dosed: Thiodiglycolic Acid; 20 mg/kg; iv; Male; Harlan Sprague Dawley
Rat [22] = assay: concentration in heart after dosing; details: 20 min; dosed: Thiodiglycolic Acid; 20 mg/kg; iv; Female; Harlan Sprague Dawley
Rat [23] = assay: concentration in liver after dosing; details: 5.333 h; dosed: Thiodiglycolic Acid; 20 mg/kg; iv; Female; Harlan Sprague Dawley
Rat [24] = assay: concentration in liver after dosing; details: 1 h; dosed: Thiodiglycolic Acid; 20 mg/kg; iv; Female; Harlan Sprague Dawley
Rat [25] = assay: concentration in liver after dosing; details: 10 h; dosed: Thiodiglycolic Acid; 20 mg/kg; iv; Male; F344
Rat [26] = assay: concentration in thymus after dosing; details: 6.667 h; dosed: Thiodiglycolic Acid; 20 mg/kg; iv; Female; Harlan Sprague Dawley
Rat [27] = assay: concentration in plasma after dosing; details: dosed: dichloroacetic acid, 100 mg/kg, oral, Male, F344
Rat [28] = assay: concentration in plasma after dosing; details: dosed: dichloroacetic acid, 10 mg/kg, oral, Male, Harlan Sprague Dawley
human [29] = assay: concentration in plasma after dosing; negative times count back from the end of exposure; details: dosed: trichloroethylene, 100 ppm, inhalation, duration: 4 hr, person
Method in brief: (§1)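 Sampling and analytical methods are those of each source and frequently went unreported. The concentration-versus-time and amount-versus-time points were compiled from published in vivo toxicokinetic studies and two structured collections. Most were digitised from plot screenshots with WebPlotDigitizer, with others copied from tables, in the reported units.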

dog = assay: concentration in urine after dosing; details: dosed: trichloroethylene, 100 ppm, inhalation, duration: 6 hr, male, beagle
Method in brief: as §1

human [30] = assay: concentration in urine after dosing; details: dosed: trichloroethylene, inhalation, duration: 2 hr - 20 min
Method in brief: as §1

Cc1cccc(Nc2cc(Cl)nc(SCC(=O)O)n2)c1C
Rat [1]
Details	concentration in plasma [ng/mL]
5 min	572
8 h	255

Details	concentration in plasma [ng/mL]
Rat [2]	755

ClCCOCOCCCl [Bis 2-Chloroethoxy Methane]
Details	concentration in heart [ng/g]	concentration in liver [ng/g]	concentration in thymus [ng/g]
Rat [3]	124	–	–
Rat [4]	1380	–	–
Rat [5]	–	33.4	–
Rat [6]	–	–	394

OCCC(F)(F)C(F)(F)C(F)(F)C(F)(F)C(F)(F)C(F)(F)C(F)(F)C(F)(F)F [Fluorotelomer alcohol 8+2]
Details	concentration in brain [ng/g]	concentration in kidney [ng/g]	concentration in liver [ng/g]
Rat [7]	7770	–	–
Rat [8]	–	–	2430
Rat [9]	4990	–	–
Rat [10]	2020	–	–
Rat [12]	–	187	–
Rat [13]	–	5170	–

Rat [11]
Details	concentration in plasma [ng/mL]
0.25 h	183
6 h	27.9

CCCCOC(=O)c1ccccc1C(=O)O [Mono-n-butyl phthalate]
Details	concentration in plasma [ng/mL]
Rat [14]	4780

O=C(O)C(F)(F)C(F)(F)C(F)(F)C(F)(F)C(F)(F)C(F)(F)C(F)(F)C(F)(F)C(F)(F)F [Perfluorodecanoic acid]
Details	concentration in brain [ng/g]
Rat [15]	644

concentration in plasma [ng/mL]
Details	1 h	12 h	192 h	1200 h	2520 h
Rat [16]	–	4320	–	1720	–
Rat [17]	4030	–	4670	–	645

CCC1(c2ccccc2)C(=O)NC(=O)NC1=O [Phenobarbital]
Details	concentration in plasma [ng/mL]
Rat [18]	1140
Rat [19]	1820

O=C(O)CSCC(=O)O [Thiodiglycolic Acid]
Details	concentration in heart [ng/g]	concentration in liver [ng/g]	concentration in thymus [ng/g]
Rat [20]	–	940	–
Rat [21]	–	183000	–
Rat [22]	6060	–	–
Rat [23]	–	4800	–
Rat [24]	–	60100	–
Rat [25]	–	7350	–
Rat [26]	–	–	329

O=C(O)C(Cl)Cl [dichloroacetic acid]
Details	concentration in plasma [ng/mL]
Rat [27], 0.25 h	13300
Rat [27], 6 h	32800
Rat [28], 0.5 h	637
Rat [28], 2 min	398
human [29], 0 h	8
human [29], 0.25 h	5
human [29], 0.5 h	5
human [29], 1.75 h	4
human [29], 4 h	5
human [29], 12 h	5

human [29], during exposure
Details	concentration in plasma [ng/mL]
-2 h	4
-1 h	10

O=C(O)C(Cl)(Cl)Cl [trichloroacetic acid]
dog
Details	concentration in urine [ng/mL]
24 h	32600
48 h	92800
72 h	204000
96 h	386000
120 h	228000

concentration in urine [mg/kg], human [30]
Details	2.667 h	6.667 h	10.67 h	19.67 h
1348 mg	6.6	14.2	15.6	21.1
1681 mg	4.3	10.6	22.2	24.9
3907 mg	3	14.2	22.9	26.7
